According to publication PMC4814157 (ACS chemical biology, 2011):
Where a chain is given by its changes, count along the chain named. “Also recorded” adds a separate entry of the source.

Experiments:
[1] = target: T1, Scp1 (Homo sapiens, UniProt Q9GZU7); assay: Concentration-response assay of rabeprazole analogues on Scp1; format: biochemical
T1 sequence (Q9GZU7 77-256): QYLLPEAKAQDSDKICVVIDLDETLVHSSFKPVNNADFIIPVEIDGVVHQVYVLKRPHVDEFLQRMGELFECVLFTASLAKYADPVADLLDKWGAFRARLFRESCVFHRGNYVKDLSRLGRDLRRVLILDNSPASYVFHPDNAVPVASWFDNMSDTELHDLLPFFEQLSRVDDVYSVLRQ

[2] = target: T1, Scp1; assay: pNPP assay of Scp1 phosphatase activity; format: biochemical
[3] = target: T1, Scp1; assay: Malachite green assay with CTD-derived phosphorylated peptide; format: biochemical
How it was run: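 Human Scp1 (residues 77–256, E. coli BL21(DE3)-expressed, Ni-NTA purified), 5 ng, acting on a 17-mer Ser5-phosphorylated CTD peptide. Reaction ran 3 min at 37 °C, was quenched with malachite green reagent, and read at 620 nm. IC50 used substrate near Km with 0–100 µM inhibitor. Km came from peptide at 0.01–0.4 mM; Ki from peptide titrations without and with inhibitor.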

[4] = target: T1, Scp1; assay: Differential scanning fluorimetry, thermal stability of Scp1; format: binding; conditions: 20 µM protein, 100 µM rabeprazole; 57.8 °C in absence of compound
[5] = test system: Scp1 F106E mutant; assay: pNPP assay, Scp1 F106E mutant; format: biochemical, human
How it was run: (§1)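 Point mutants of human Scp1 (residues 77–256; E. coli BL21(DE3), Ni-NTA purified), 50 ng each. Each was preincubated with inhibitor 10 min at RT in pH 5.5 Tris-acetate buffer with 10 mM MgCl2, 0.02% Triton X-100, 1% DMSO. pNPP near Km was added and hydrolysis ran 10–15 min at 37 °C. Reactions were quenched with 0.25 N NaOH and read at 410 nm. IC50 was fitted from concentration–response curves (0–100 µM inhibitor).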

[6] = target: T2, Scp1 V127A mutant (Homo sapiens, UniProt Q9GZU7, V127A); assay: pNPP assay, Scp1 V127A mutant; format: biochemical
T2 sequence (Q9GZU7 77-256 V127A): T1 sequence (Q9GZU7 77-256) with V51A
How it was run: as §1

[7] = target: T3, Scp1 K157A mutant (Homo sapiens, UniProt Q9GZU7, K157A); assay: pNPP assay, Scp1 K157A mutant; format: biochemical
T3 sequence (Q9GZU7 77-256 K157A): T1 sequence (Q9GZU7 77-256) with K81A
How it was run: as §1

[8] = target: T4, Scp1 L155A mutant (Homo sapiens, UniProt Q9GZU7, L155A); assay: pNPP assay, Scp1 L155A mutant; format: biochemical
T4 sequence (Q9GZU7 77-256 L155A): T1 sequence (Q9GZU7 77-256) with L79A
How it was run: as §1

[9] = test system: Scp1 Tyr158 to Ala mutant; assay: pNPP assay, Scp1 Tyr158 to Ala mutant; format: biochemical, human
How it was run: as §1

[10] = target: T5, S. pombe Fcp1 (Schizosaccharomyces pombe, UniProt Q9P376); assay: pNPP assay, concentration-response on Fcp1; format: biochemical; conditions: up to 0.1 mM rabeprazole, substrate comparable to Km
T5 sequence (Q9P376 148-641): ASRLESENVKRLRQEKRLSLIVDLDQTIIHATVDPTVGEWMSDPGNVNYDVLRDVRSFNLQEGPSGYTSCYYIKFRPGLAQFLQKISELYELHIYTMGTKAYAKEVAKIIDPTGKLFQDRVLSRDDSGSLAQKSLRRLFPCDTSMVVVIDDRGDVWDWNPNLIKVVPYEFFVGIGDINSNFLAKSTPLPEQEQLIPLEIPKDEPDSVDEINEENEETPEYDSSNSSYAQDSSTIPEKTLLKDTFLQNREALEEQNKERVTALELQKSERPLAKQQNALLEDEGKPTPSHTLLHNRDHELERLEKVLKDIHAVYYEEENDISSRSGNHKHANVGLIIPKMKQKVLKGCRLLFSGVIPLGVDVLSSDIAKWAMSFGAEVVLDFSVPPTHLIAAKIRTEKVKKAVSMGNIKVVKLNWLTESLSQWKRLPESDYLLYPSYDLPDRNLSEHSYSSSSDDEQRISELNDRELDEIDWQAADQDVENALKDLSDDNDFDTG

[11] = target: T6, human Dullard (Homo sapiens, UniProt O95476); assay: pNPP assay, concentration-response on Dullard; format: biochemical; conditions: up to 0.1 mM rabeprazole, substrate comparable to Km
T6 sequence (O95476 46-244): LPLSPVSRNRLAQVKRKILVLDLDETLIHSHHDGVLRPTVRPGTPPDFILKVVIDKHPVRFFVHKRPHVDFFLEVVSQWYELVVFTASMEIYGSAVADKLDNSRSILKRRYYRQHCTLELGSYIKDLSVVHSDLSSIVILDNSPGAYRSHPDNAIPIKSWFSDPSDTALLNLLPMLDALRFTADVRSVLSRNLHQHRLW

[12] = target: T7, bacteriophage λ Ser/Thr phosphoprotein phosphatase (λPPase) (Escherichia phage lambda, UniProt P03772); assay: Inhibition of λPPase; format: biochemical; conditions: up to 1 mM concentration (data not shown)
T7 sequence (P03772 1-221): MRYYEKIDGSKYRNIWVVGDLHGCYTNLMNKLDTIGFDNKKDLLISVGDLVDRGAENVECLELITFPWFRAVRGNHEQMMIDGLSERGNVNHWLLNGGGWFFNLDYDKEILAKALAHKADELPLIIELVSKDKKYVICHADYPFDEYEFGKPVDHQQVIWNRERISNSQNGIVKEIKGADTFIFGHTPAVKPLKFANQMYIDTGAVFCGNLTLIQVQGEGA

## COCCCOc1cc[n+]([O-])c(C[S+]([O-])c2nc3ccccc3[nH]2)c1C (stereo not drawn) [Rabeprazole N-oxide]
[1]
  inhibition of Scp1: no inhibition

## COCCCOc1ccnc(CS(=O)(=O)c2nc3ccccc3[nH]2)c1C [Rabeprazole sulfone]
[1]
  inhibition of Scp1: did not show any inhibition

## Cc1c(OCC(F)(F)F)ccnc1C[S+]([O-])c1nc2ccccc2[nH]1 (stereo not drawn) [lansoprazole]
[1]
  inhibition of Scp1: no inhibition; also recorded: does not inhibit

## COCCCOc1ccnc(C[S+]([O-])c2nc3ccccc3[nH]2)c1C (stereo not drawn) [rabeprazole]
[2]
  IC50: 4 ± 0.7 µM
[2]; against pNPP
  mechanism of inhibition: mixed inhibitor
[2]; pNPP as the substrate, steady-state kinetics
  Ki′: 10 ± 2 µM
[3]
  IC50: 9 ± 3 µM
  Ki: 5 ± 1 µM
[3]; CTD-derived phosphorylated peptide as the substrate
  mechanism of inhibition: competitive inhibitor
[4]
  melting temperature of Scp1 in the presence of the compound: 59.1 °C
[5]
  increase of IC50 versus wildtype Scp1: at least 10 fold
[6]
  change of IC50 versus wildtype Scp1: moderately increased IC50
[7]
  change of IC50 versus wildtype Scp1: moderately increased IC50
[8]
  change of IC50 versus wildtype Scp1: moderately increased IC50
[9]
  loss of inhibition versus wildtype Scp1: at least 10 fold
[10]
  inhibition of Fcp1: no inhibition
[11]
  inhibition of Dullard: no inhibition
[12]
  inhibition of λPPase: no inhibition
